Measured values: ChEMBL document CHEMBL1772956, “Synthesis and binding affinity of novel mono- and bivalent morphinan ligands for κ, μ, and δ opioid receptors” (Bioorg Med Chem, 2011)

molecular target: T1, Mu-type opioid receptor (Homo sapiens, UniProt P35372); assay: Antagonist activity at human mu-opioid receptor expressed in CHO cells assessed as inhibition of DAMGO-induced [35S]GTPgammaS binding after 60 mins by scintillation counting relative to control; format: functional, cell-based; details: not given
T1 sequence (P35372 whole entry): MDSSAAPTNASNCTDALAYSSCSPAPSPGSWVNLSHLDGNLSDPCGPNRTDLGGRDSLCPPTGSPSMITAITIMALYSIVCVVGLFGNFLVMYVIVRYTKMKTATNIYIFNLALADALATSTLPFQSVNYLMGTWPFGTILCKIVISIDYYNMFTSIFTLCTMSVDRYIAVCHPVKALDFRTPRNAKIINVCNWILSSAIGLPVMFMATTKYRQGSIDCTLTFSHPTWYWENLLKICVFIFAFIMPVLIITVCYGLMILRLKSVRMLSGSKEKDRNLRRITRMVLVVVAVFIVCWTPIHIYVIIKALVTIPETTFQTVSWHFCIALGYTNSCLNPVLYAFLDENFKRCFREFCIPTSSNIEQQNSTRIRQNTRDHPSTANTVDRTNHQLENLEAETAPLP
Method in brief: (§1)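 Human μ receptor CHO membranes were incubated with 200 nM DAMGO to drive [35S]GTPγS (0.08 nM) binding, with 12 compound concentrations up to 10 μM, in Tris pH 7.4/GDP/MgCl2/EGTA/NaCl buffer, 60 min at 30°C. Nonspecific binding was with 10 μM GTPγS. Samples were filtered and counted.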

Point of comparison: `C=CCN1CC[C@]23c4c5ccc(OC(=O)CCCCCCCCC(=O)Oc6ccc7c(c6)[C@@]68CCCC[C@@]6(OC)[C@@H](C7)N(CC6CCC6)CC8)c4O[C@H]2C(=O)CC[C@@]3(O)[C@H]1C5`, Imax 45%. Against it:
- CO[C@@]12CCCC[C@@]13CCN(CC1CCC1)[C@@H]2Cc1ccc(O)cc13 — higher, 50%
- CO[C@@]12CCCC[C@@]13CCN(CC1CCC1)[C@@H]2Cc1ccc(OC(=O)CCCCCCCCC(=O)OCc2ccccc2)cc13 — lower, 28%

molecular target: T2, Kappa-type opioid receptor (Homo sapiens, UniProt P41145); assay: Agonist activity at human kappa-opioid receptor expressed in CHO cells assessed as stimulation of [35S]GTPgammaS binding after 60 mins by scintillation counting relative to control; format: functional, cell-based; details: not given
T2 sequence (P41145 whole entry): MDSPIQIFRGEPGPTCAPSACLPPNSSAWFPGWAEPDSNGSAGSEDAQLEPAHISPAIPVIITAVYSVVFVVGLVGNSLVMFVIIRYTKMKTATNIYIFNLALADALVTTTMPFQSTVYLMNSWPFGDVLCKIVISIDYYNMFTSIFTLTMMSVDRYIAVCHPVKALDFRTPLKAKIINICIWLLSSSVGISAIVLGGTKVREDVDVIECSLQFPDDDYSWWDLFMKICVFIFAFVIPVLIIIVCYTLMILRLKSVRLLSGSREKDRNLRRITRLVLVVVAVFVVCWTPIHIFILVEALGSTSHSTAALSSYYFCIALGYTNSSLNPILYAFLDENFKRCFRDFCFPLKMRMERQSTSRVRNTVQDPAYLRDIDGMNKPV
Method in brief: (§2)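 Membranes from CHO cells stably expressing human κ or μ opioid receptor were incubated with 12 compound concentrations in 50 mM Tris-HCl pH 7.4 with 3 μM GDP, 3 mM MgCl2, 0.2 mM EGTA and 100 mM NaCl. [35S]GTPγS was 0.08 nM final, 60 min at 30°C, and 10 μM GTPγS gave nonspecific binding. Samples were filtered and counted. EC50 and Emax (% stimulation over basal) came from three experiments in triplicate.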

Point of comparison: `C=CCN1CC[C@]23c4c5ccc(OC(=O)CCCCCCCCC(=O)Oc6ccc7c(c6)[C@@]68CCCC[C@@]6(OC)[C@@H](C7)N(CC6CCC6)CC8)c4O[C@H]2C(=O)CC[C@@]3(O)[C@H]1C5`, Emax 80%. Against it:
- CO[C@@]12CCCC[C@@]13CCN(CC1CCC1)[C@@H]2Cc1ccc(O)cc13 — higher, 90%
- CO[C@@]12CCCC[C@@]13CCN(CC1CCC1)[C@@H]2Cc1ccc(OC(=O)CCCCCCCCC(=O)OCc2ccccc2)cc13 — higher, 90%

molecular target: T2, Kappa-type opioid receptor; assay: Agonist activity at human kappa-opioid receptor expressed in CHO cells assessed as stimulation of [35S]GTPgammaS binding after 60 mins by scintillation counting; format: functional, cell-based; details: not given; method in brief: as §2

Point of comparison: `CO[C@@]12CCCC[C@@]13CCN(CC1CCC1)[C@@H]2Cc1ccc(OC(=O)CCCCCCCCC(=O)OCc2ccccc2)cc13`, EC50 2.1 nM. Against it:
- C=CCN1CC[C@]23c4c5ccc(OC(=O)CCCCCCCCC(=O)Oc6ccc7c(c6)[C@@]68CCCC[C@@]6(OC)[C@@H](C7)N(CC6CCC6)CC8)c4O[C@H]2C(=O)CC[C@@]3(O)[C@H]1C5 — 8.6-fold higher, 18 nM
- CO[C@@]12CCCC[C@@]13CCN(CC1CCC1)[C@@H]2Cc1ccc(O)cc13 — within 1.5-fold, 2.8 nM

molecular target: T1, Mu-type opioid receptor; assay: Agonist activity at human mu-opioid receptor expressed in CHO cells assessed as stimulation of [35S]GTPgammaS binding after 60 mins by scintillation counting; format: functional, cell-based; details: not given; method in brief: as §2

Point of comparison: `CO[C@@]12CCCC[C@@]13CCN(CC1CCC1)[C@@H]2Cc1ccc(O)cc13`, EC50 3.6 nM. Against it:
- C=CCN1CC[C@]23c4c5ccc(OC(=O)CCCCCCCCC(=O)Oc6ccc7c(c6)[C@@]68CCCC[C@@]6(OC)[C@@H](C7)N(CC6CCC6)CC8)c4O[C@H]2C(=O)CC[C@@]3(O)[C@H]1C5 — 2.8-fold higher, 10 nM
- CO[C@@]12CCCC[C@@]13CCN(CC1CCC1)[C@@H]2Cc1ccc(OC(=O)CCCCCCCCC(=O)OCc2ccccc2)cc13 — 2.1-fold lower, 1.7 nM

molecular target: T2, Kappa-type opioid receptor; assay: Antagonist activity at human kappa-opioid receptor expressed in CHO cells assessed as inhibition of U69593-induced [35S]GTPgammaS binding after 60 mins by scintillation counting; format: functional, cell-based; details: read-out: IC50

Point of comparison: `C=CCN1CC[C@]23c4c5ccc(OC(=O)CCCCCCCCC(=O)Oc6ccc7c(c6)[C@@]68CCCC[C@@]6(OC)[C@@H](C7)N(CC6CCC6)CC8)c4O[C@H]2C(=O)CC[C@@]3(O)[C@H]1C5`, IC50 7.7 nM. Against it:
- CO[C@@]12CCCC[C@@]13CCN(CC1CCC1)[C@@H]2Cc1ccc(O)cc13 — 2.9-fold higher, 22 nM
- CO[C@@]12CCCC[C@@]13CCN(CC1CCC1)[C@@H]2Cc1ccc(OC(=O)CCCCCCCCC(=O)OCc2ccccc2)cc13 — within 1.5-fold, 6.4 nM

molecular target: T2, Kappa-type opioid receptor; assay: Antagonist activity at human kappa-opioid receptor expressed in CHO cells assessed as inhibition of U69593-induced [35S]GTPgammaS binding after 60 mins by scintillation counting relative to control; format: functional, cell-based; details: not given

Point of comparison: `C=CCN1CC[C@]23c4c5ccc(OC(=O)CCCCCCCCC(=O)Oc6ccc7c(c6)[C@@]68CCCC[C@@]6(OC)[C@@H](C7)N(CC6CCC6)CC8)c4O[C@H]2C(=O)CC[C@@]3(O)[C@H]1C5`, Imax 33%. Against it:
- CO[C@@]12CCCC[C@@]13CCN(CC1CCC1)[C@@H]2Cc1ccc(O)cc13 — higher, 37%
- CO[C@@]12CCCC[C@@]13CCN(CC1CCC1)[C@@H]2Cc1ccc(OC(=O)CCCCCCCCC(=O)OCc2ccccc2)cc13 — lower, 30%

organism: Homo sapiens; assay: Selectivity ratio of Ki for human kappa opioid receptor over Ki for human mu opioid receptor; details: not given

Point of comparison: `CO[C@@]12CCCC[C@@]13CCN(CC1CCC1)[C@@H]2Cc1ccc(O)cc13`, Ratio Ki 1. Against it:
- O=C(CCCCCCCCC(=O)Oc1ccc2c(c1)[C@@]13CCCC[C@H]1[C@@H](C2)N(CC1CCC1)CC3)Oc1ccc2c(c1)[C@@]13CCCC[C@H]1[C@@H](C2)N(CC1CCC1)CC3 — higher, 2
- Nc1nc2cc3c(cc2s1)C[C@@H]1[C@@H]2CCCC[C@]32CCN1CC1CC1 — higher, 31
- O=C(/C=C/C(=O)Oc1ccc2c(c1)[C@@]13CCCC[C@H]1[C@@H](C2)N(CC1CCC1)CC3)Oc1ccc2c(c1)[C@@]13CCCC[C@H]1[C@@H](C2)N(CC1CCC1)CC3 — higher, 3
- C=CCN1CC[C@]23c4c5ccc(OC(=O)CCCCCCCCC(=O)Oc6ccc7c(c6)[C@@]68CCCC[C@@]6(OC)[C@@H](C7)N(CC6CCC6)CC8)c4O[C@H]2C(=O)CC[C@@]3(O)[C@H]1C5 — higher, 4
- CO[C@@]12CCCC[C@@]13CCN(CC1CCC1)[C@@H]2Cc1ccc(OC(=O)CCCCCCCCC(=O)OCc2ccccc2)cc13 — the same, 1

molecular target: T2, Kappa-type opioid receptor; assay: biochemical; format: cell-based, CHO; details: not given

Point of comparison: `C=CCN1CC[C@]23c4c5ccc(OC(=O)CCCCCCCCC(=O)Oc6ccc7c(c6)[C@@]68CCCC[C@@]6(OC)[C@@H](C7)N(CC6CCC6)CC8)c4O[C@H]2C(=O)CC[C@@]3(O)[C@H]1C5`, Ki 0.14 nM. Against it:
- CO[C@@]12CCCC[C@@]13CCN(CC1CCC1)[C@@H]2Cc1ccc(O)cc13 — within 1.5-fold, 0.2 nM
- CO[C@@]12CCCC[C@@]13CCN(CC1CCC1)[C@@H]2Cc1ccc(OC(=O)CCCCCCCCC(=O)OCc2ccccc2)cc13 — 1.6-fold higher, 0.23 nM

molecular target: T1, Mu-type opioid receptor; assay: Agonist activity at human mu-opioid receptor expressed in CHO cells assessed as stimulation of [35S]GTPgammaS binding after 60 mins by scintillation counting relative to control; format: functional, cell-based; details: not given; method in brief: as §2

Point of comparison: `CO[C@@]12CCCC[C@@]13CCN(CC1CCC1)[C@@H]2Cc1ccc(O)cc13`, Emax 50%. Against it:
- C=CCN1CC[C@]23c4c5ccc(OC(=O)CCCCCCCCC(=O)Oc6ccc7c(c6)[C@@]68CCCC[C@@]6(OC)[C@@H](C7)N(CC6CCC6)CC8)c4O[C@H]2C(=O)CC[C@@]3(O)[C@H]1C5 — higher, 62%
- CO[C@@]12CCCC[C@@]13CCN(CC1CCC1)[C@@H]2Cc1ccc(OC(=O)CCCCCCCCC(=O)OCc2ccccc2)cc13 — higher, 54%

molecular target: Delta-type opioid receptor (Homo sapiens, UniProt P41143); assay: Displacement of [3H]naltrindole from human delta-opioid receptor expressed in CHO cells after 3 hrs by scintillation counting; format: cell-based; details: not given
Sequence (P41143 whole entry): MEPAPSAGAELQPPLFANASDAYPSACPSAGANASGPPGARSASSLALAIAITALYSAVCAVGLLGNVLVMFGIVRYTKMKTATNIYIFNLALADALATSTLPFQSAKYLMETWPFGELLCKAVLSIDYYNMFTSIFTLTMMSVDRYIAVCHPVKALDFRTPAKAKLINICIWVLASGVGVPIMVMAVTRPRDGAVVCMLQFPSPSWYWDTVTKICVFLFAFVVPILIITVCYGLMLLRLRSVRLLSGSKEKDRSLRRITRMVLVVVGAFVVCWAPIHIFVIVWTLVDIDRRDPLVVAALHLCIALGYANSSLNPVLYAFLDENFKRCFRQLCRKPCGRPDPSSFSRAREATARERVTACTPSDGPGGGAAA

Point of comparison: `C=CCN1CC[C@]23c4c5ccc(OC(=O)CCCCCCCCC(=O)Oc6ccc7c(c6)[C@@]68CCCC[C@@]6(OC)[C@@H](C7)N(CC6CCC6)CC8)c4O[C@H]2C(=O)CC[C@@]3(O)[C@H]1C5`, Ki 39 nM. Against it:
- CO[C@@]12CCCC[C@@]13CCN(CC1CCC1)[C@@H]2Cc1ccc(O)cc13 — 4.8-fold lower, 8.1 nM
- CO[C@@]12CCCC[C@@]13CCN(CC1CCC1)[C@@H]2Cc1ccc(OC(=O)CCCCCCCCC(=O)OCc2ccccc2)cc13 — 2.8-fold lower, 14 nM

molecular target: T1, Mu-type opioid receptor; assay: biochemical; format: cell-based, CHO; details: not given

Point of comparison: `CO[C@@]12CCCC[C@@]13CCN(CC1CCC1)[C@@H]2Cc1ccc(OC(=O)CCCCCCCCC(=O)OCc2ccccc2)cc13`, Ki 0.15 nM. Against it:
- C=CCN1CC[C@]23c4c5ccc(OC(=O)CCCCCCCCC(=O)Oc6ccc7c(c6)[C@@]68CCCC[C@@]6(OC)[C@@H](C7)N(CC6CCC6)CC8)c4O[C@H]2C(=O)CC[C@@]3(O)[C@H]1C5 — 3.7-fold higher, 0.55 nM
- CO[C@@]12CCCC[C@@]13CCN(CC1CCC1)[C@@H]2Cc1ccc(O)cc13 — within 1.5-fold, 0.14 nM

organism: Homo sapiens; assay: Selectivity ratio of Ki for human kappa opioid receptor over Ki for human delta opioid receptor; details: not given

Point of comparison: `O=C(CCCCCCCCC(=O)Oc1ccc2c(c1)[C@@]13CCCC[C@H]1[C@@H](C2)N(CC1CCC1)CC3)Oc1ccc2c(c1)[C@@]13CCCC[C@H]1[C@@H](C2)N(CC1CCC1)CC3`, Ratio Ki 90. Against it:
- Nc1nc2cc3c(cc2s1)C[C@@H]1[C@@H]2CCCC[C@]32CCN1CC1CC1 — higher, 592
- O=C(/C=C/C(=O)Oc1ccc2c(c1)[C@@]13CCCC[C@H]1[C@@H](C2)N(CC1CCC1)CC3)Oc1ccc2c(c1)[C@@]13CCCC[C@H]1[C@@H](C2)N(CC1CCC1)CC3 — higher, 120
- C=CCN1CC[C@]23c4c5ccc(OC(=O)CCCCCCCCC(=O)Oc6ccc7c(c6)[C@@]68CCCC[C@@]6(OC)[C@@H](C7)N(CC6CCC6)CC8)c4O[C@H]2C(=O)CC[C@@]3(O)[C@H]1C5 — higher, 280
- CO[C@@]12CCCC[C@@]13CCN(CC1CCC1)[C@@H]2Cc1ccc(O)cc13 — lower, 58
- CO[C@@]12CCCC[C@@]13CCN(CC1CCC1)[C@@H]2Cc1ccc(OC(=O)CCCCCCCCC(=O)OCc2ccccc2)cc13 — higher, 93

molecular target: T1, Mu-type opioid receptor; assay: Antagonist activity at human mu-opioid receptor expressed in CHO cells assessed as inhibition of DAMGO-induced [35S]GTPgammaS binding after 60 mins by scintillation counting; format: functional, cell-based; details: not given; method in brief: as §1

Point of comparison: `CO[C@@]12CCCC[C@@]13CCN(CC1CCC1)[C@@H]2Cc1ccc(OC(=O)CCCCCCCCC(=O)OCc2ccccc2)cc13`, IC50 7.6 nM. Against it:
- C=CCN1CC[C@]23c4c5ccc(OC(=O)CCCCCCCCC(=O)Oc6ccc7c(c6)[C@@]68CCCC[C@@]6(OC)[C@@H](C7)N(CC6CCC6)CC8)c4O[C@H]2C(=O)CC[C@@]3(O)[C@H]1C5 — 2.5-fold higher, 19 nM
- CO[C@@]12CCCC[C@@]13CCN(CC1CCC1)[C@@H]2Cc1ccc(O)cc13 — within 1.5-fold, 9.3 nM
